ChEMBL document CHEMBL4368908 (J Med Chem, 2019)
Calls of active or inactive are those of the source. No cut-off for these calls is given here.

Key:
[1] = target: T1, Inositol hexakisphosphate kinase 2 (Homo sapiens, UniProt Q9UHH9); assay: Inhibition of human IP6K2 using insP6 as substrate preincubated for 15 mins followed by substrate and measured after 30 mins by TR-FRET assay
T1 sequence (Q9UHH9 whole entry): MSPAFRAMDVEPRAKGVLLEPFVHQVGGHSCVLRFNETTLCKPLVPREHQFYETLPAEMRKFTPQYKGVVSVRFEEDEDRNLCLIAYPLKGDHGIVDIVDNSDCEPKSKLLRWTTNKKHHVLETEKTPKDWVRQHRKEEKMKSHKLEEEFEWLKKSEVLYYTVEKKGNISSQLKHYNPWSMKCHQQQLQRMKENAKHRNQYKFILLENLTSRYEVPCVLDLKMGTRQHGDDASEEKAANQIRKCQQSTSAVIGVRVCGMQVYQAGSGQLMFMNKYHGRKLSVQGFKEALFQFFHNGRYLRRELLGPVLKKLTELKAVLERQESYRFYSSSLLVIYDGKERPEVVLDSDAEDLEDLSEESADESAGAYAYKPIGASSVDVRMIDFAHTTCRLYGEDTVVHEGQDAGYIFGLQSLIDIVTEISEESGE

[2] = target: T2, Inositol polyphosphate multikinase (Homo sapiens, UniProt Q8NFU5); assay: Inhibition of human IPMK using insP3 as substrate preincubated for 15 mins followed by substrate and measured after 30 mins by TR-FRET assay
Homo sapiens = species on record: Homo sapiens; assay: Selectivity ratio of IC50 for human IPMK to IC50 for human IP6K2
Outline: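 Recombinant human IPMK (12 nM) or IP6K2 (400 nM) equilibrated 15 min at room temperature with compound (10-point, 0.005–100 μM, 1% DMSO) in 50 mM HEPES pH 7.5, 0.01% Brij-35, 10 mM MgCl₂, 1 mM EGTA. Reaction started with 10 μM ATP plus 10 μM InsP₃ (IPMK) or InsP₆ (IP6K2), run 30 min. ADP detected by Adapta TR-FRET. IC50 from 4-parameter fit.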

HCT-116 [3] = assay: Down regulation of insp5 levels in human [3H]-inositol-labelled HCT116 cells at 2.5 uM after 3.5 hrs by HPLC analysis; assay type: functional, cell-based
Outline: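 HCT116 cells labeled with [³H]inositol (20 μCi/ml) were treated for 3.5 h with 2.5 μM flavonoid; compounds were added in DMSO, final 0.1%. Cells were PCA-quenched, and InsPs were extracted and resolved by CarboPac HPLC. Values are versus DMSO controls, n=3–4, by one-way ANOVA (Dunnett).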

[4] = target: T2, Inositol polyphosphate multikinase; assay: Inhibition of IPMK in human [3H]-inositol-labelled HCT116 cells assessed as reduction in insp5 levels at 2.5 uM after 3.5 hrs by HPLC analysis relative to control
Outline: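 [3H]inositol-labelled (20 μCi/ml) HCT116 cells exposed 3.5 h to 2.5 μM flavonoid in DMSO (final 0.1%). PCA quench, extraction and CarboPac HPLC of InsP5/InsP6/InsP7, compared with DMSO vehicle control. Means ± SE, n=3–4; Dunnett's one-way ANOVA versus DMSO.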

[5] = target: T2, Inositol polyphosphate multikinase; assay: Inhibition of IPMK in [3H]-inositol-labelled HEK293 cells assessed as reduction in insp5 levels at 2.5 uM after 3.5 hrs by HPLC analysis relative to control; assay type: cell-based
Outline: (§1)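 HEK293 cells labelled with [3H]inositol (20 μCi/ml), treated 3.5 h with 2.5 μM flavonoid in DMSO (final 0.1%; vehicle controls). PCA-quenched extracts analysed by CarboPac HPLC for InsP5, InsP6, InsP7 relative to DMSO control. Means ± SE, n=3; Dunnett's one-way ANOVA.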

HEK293 = assay: Down regulation of insp5 levels in [3H]-inositol-labelled HEK293 cells at 2.5 uM after 3.5 hrs by HPLC analysis; assay type: functional, cell-based; details: Homo sapiens; outline: as §1
[6] = target: RAC-alpha serine/threonine-protein kinase (Homo sapiens) (UniProt P31749); assay: Effect on AKT activity in human HCT116 cells assessed as AKT phosphorylation at T308 residues at 2.5 uM after 3 hrs by Western blot analysis; assay type: cell-based
Outline: (§2)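 Cells (3T3-L1 preadipocytes 2 days post-confluent; HCT116 1 day post-confluent) treated 3 h with 2.5 μM flavonoid in DMSO (final DMSO 0.1%, vehicle control). Lysed in Tris pH 7.4/NaCl/Triton X-100 with protease-phosphatase inhibitors; 20 μg protein by SDS-PAGE and immunoblot for phospho-AKT T308 and total AKT. pAKT/total AKT ratio normalized to sum of ratios per gel; Dunnett's one-way ANOVA versus DMSO.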

[7] = target: RAC-alpha serine/threonine-protein kinase (Mus musculus) (UniProt P31750); assay: Activation of AKT activity in mouse 3T3-L1 cells assessed as increase in AKT phosphorylation at T308 residues at 2.5 uM after 3 hrs by Western blot analysis; assay type: cell-based; outline: as §2
[8] = target: T3, Inositol hexakisphosphate kinase 2 (Mus musculus) (UniProt Q80V72); assay: Inhibition of IP6K2 in mouse 3T3-L1 cells assessed as AKT phosphorylation at T308 at 1 uM after 3 hrs by Western blot analysis; assay type: cell-based
T3 sequence (whole entry): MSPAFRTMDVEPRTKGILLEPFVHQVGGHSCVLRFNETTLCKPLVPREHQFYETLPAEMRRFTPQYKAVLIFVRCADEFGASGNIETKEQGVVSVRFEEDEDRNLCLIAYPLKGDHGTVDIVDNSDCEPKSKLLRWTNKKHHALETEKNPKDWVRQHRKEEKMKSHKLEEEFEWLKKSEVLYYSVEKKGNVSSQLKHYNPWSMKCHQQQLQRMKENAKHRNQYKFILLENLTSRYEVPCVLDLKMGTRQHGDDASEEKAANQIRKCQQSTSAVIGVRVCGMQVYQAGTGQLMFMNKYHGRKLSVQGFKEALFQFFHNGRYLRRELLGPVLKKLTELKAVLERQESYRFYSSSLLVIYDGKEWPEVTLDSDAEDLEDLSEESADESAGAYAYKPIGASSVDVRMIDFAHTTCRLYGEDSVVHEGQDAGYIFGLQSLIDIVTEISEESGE
Outline: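 TNP reference treatment: 2-day post-confluent 3T3-L1 preadipocytes given 1 μM TNP in DMSO (final 0.1%) for 3 h. Lysates (20 μg protein) immunoblotted for phospho-AKT T308 and total AKT. pAKT/total AKT ratio normalized to sum of ratios per gel; one-way ANOVA (Dunnett) versus DMSO vehicle.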

HCT-116 [9] = assay: Down regulation of insp5 levels in human [3H]-inositol-labelled HCT116 cells at 10 uM after 3.5 hrs by HPLC analysis; assay type: functional, cell-based
Outline: (§3)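 HCT116 cells labelled with [3H]inositol at 20 μCi/ml, then treated 3.5 h with 10 μM flavonoid in DMSO (final 0.1%; vehicle controls). Quenched with PCA; extracted [3H]InsP5, InsP6 and InsP7 resolved by CarboPac HPLC and quantified as peak DPM relative to DMSO control.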

[10] = target: T2, Inositol polyphosphate multikinase; assay: Inhibition of IPMK in human [3H]-inositol-labelled HCT116 cells assessed as reduction in insp5 levels at 10 uM after 3.5 hrs by HPLC analysis relative to control; outline: as §3
[11] = target: T2, Inositol polyphosphate multikinase; assay: Inhibition of IPMK in human [3H]-inositol-labelled HCT116 cells assessed as reduction in insp5 levels at 2.5 uM up to 200 mins by HPLC analysis relative to control
Outline: (§4)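 Time course: HCT116 cells prelabelled with [3H]inositol (20 μCi/ml) and treated with 2.5 μM flavonoid in DMSO (final 0.1%) for the indicated times. InsP5, InsP6 and InsP7 measured by CarboPac HPLC after PCA quench and extraction. Means ± SE, n=3–4.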

[12] = target: RAC-alpha serine/threonine-protein kinase (Homo sapiens) (UniProt P31749); assay: Effect on AKT activity in human HCT116 cells assessed as AKT phosphorylation at T308 residues at 10 uM after 3 hrs by Western blot analysis; assay type: cell-based
[13] = target: RAC-alpha serine/threonine-protein kinase (Mus musculus) (UniProt P31750); assay: Activation of AKT activity in mouse 3T3-L1 cells assessed as increase in AKT phosphorylation at T308 residues at 10 uM after 3 hrs by Western blot analysis; assay type: cell-based
HCT-116 [14] = assay: Down regulation of insp5 levels in human [3H]-inositol-labelled HCT116 cells at 2.5 uM up to 200 mins by HPLC analysis; assay type: functional, cell-based; outline: as §4

Chain of RAC-alpha serine/threonine-protein kinase (Mus musculus) (P31750 whole entry): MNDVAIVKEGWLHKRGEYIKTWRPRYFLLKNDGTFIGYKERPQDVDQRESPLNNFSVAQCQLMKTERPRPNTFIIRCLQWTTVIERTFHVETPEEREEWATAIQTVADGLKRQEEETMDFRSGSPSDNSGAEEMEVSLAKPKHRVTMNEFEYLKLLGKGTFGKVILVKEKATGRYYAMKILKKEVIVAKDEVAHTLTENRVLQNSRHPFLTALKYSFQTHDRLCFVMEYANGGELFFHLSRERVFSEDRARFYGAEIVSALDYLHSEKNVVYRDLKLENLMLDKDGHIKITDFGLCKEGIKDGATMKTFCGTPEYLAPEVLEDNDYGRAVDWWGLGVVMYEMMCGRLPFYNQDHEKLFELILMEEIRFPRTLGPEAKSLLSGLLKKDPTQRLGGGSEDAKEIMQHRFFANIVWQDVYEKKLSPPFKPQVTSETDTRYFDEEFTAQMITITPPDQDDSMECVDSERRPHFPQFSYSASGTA
T2 sequence (Q8NFU5 whole entry): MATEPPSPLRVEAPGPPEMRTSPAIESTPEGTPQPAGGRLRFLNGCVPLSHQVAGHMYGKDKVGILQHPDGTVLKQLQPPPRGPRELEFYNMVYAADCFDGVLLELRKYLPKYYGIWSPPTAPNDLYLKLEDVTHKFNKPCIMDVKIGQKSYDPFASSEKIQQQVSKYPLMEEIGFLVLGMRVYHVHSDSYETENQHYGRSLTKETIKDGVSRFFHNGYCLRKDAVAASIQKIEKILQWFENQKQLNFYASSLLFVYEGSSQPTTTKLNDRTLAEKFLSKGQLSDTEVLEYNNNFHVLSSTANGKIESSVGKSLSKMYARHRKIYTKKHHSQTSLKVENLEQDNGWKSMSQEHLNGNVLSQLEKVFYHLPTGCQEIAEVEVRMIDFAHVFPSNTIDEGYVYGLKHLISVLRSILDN
Chain of RAC-alpha serine/threonine-protein kinase (Homo sapiens) (P31749 whole entry): as the sequence (P31750 whole entry) above, with N2S, S50A, A100T, R112K, T117E, T389K, N410G, D415H counted along it

SMILES | IC50 [1] [µM] | IC50 [2] [µM] | Ratio IC50 (Homo sapiens) | inhibition (HCT-116 [3]) | inhibition [4] | other results
O=C1C[C@@H](c2ccc(O)cc2)Oc2cc(O)cc(O)c21 [NARINGENIN] | > 30 | > 30 | – | – | – | –
O=c1cc(-c2ccc(O)cc2)oc2cccc(O)c12 | > 30 | > 30 | – | – | – | –
COc1cc(O)c2c(=O)cc(-c3ccc(O)cc3)oc2c1 [GENKWANIN] | 24 | > 30 | > 1.3 | – | – | –
COc1cc(O)c2c(=O)c(O)c(-c3ccc(O)c(O)c3)oc2c1 [RHAMNETIN] | 1.8 | 14 | > 7.8 | inactive | inactive | –
O=c1cc(-c2ccc(O)c(O)c2)oc2cc(O)cc(O)c12 [LUTEOLIN] | 1.3 | 5.5 | 4.2 | inactive | inactive | inhibition [5]: inactive; inhibition (HEK293): inactive; Activity [6]: inactive; Activity [7]: Active; inhibition [8]: Active
O=c1cc(-c2ccc(O)c(O)c2)oc2ccccc12 | 11.4 | > 30 | > 2.6 | – | – | –
O=c1c(O)c(-c2cc(O)c(O)c(O)c2)oc2cc(O)cc(O)c12 [MYRICETIN] | 0.7 | 1.1 | – | inactive | inactive | –
COc1ccc(-c2cc(=O)c3c(O)cc(O)cc3o2)cc1 [ACACETIN] | 5.7 | > 30 | > 5.3 | – | – | –
O=c1cc(-c2ccc(O)cc2)oc2cc(O)cc(O)c12 [APIGENIN] | 7.1 | 29 | 4.1 | – | – | –
O=c1cc(-c2ccc(O)c(O)c2)oc2cccc(O)c12 | 8 | > 30 | > 3.8 | – | – | –
COc1ccc(-c2cc(=O)c3c(O)cc(O)cc3o2)cc1O | – | – | – | inactive | inactive | inhibition (HCT-116 [9]): inactive; inhibition [10]: inactive; inhibition [5]: inactive; inhibition (HEK293): inactive; Activity [6]: inactive; Activity [7]: Active; inhibition [8]: Active; inhibition [11]: inactive
COc1cc(-c2oc3cc(O)cc(O)c3c(=O)c2O)ccc1O [ISORHAMNETIN] | 0.5 | 2.2 | 4.4 | inactive | inactive | –
O=c1c(O)c(-c2ccc(O)cc2)oc2cc(O)cc(O)c12 [KAEMPFEROL] | 2.5 | 4.4 | 1.8 | inactive | inactive | –
O=c1cc(-c2ccc(O)cc2)oc2ccc(O)cc12 | 12.9 | > 30 | > 2.3 | – | – | –
O=[N+]([O-])c1ccc(CNc2nc(NCc3cccc(C(F)(F)F)c3)nc3[nH]cnc23)cc1 | – | – | – | – | – | Activity [12]: inactive; Activity [13]: Active
O=C1C[C@@H](c2ccc(O)c(O)c2)Oc2cc(O)cc(O)c21 [ERIODICTYOL] | 25.3 | > 30 | > 1.2 | – | – | –
O=c1c(O)c(-c2ccc(O)c(O)c2)oc2cc(O)cc(O)c12 [QUERCETIN] | – | 2.3 | – | inactive | inactive | inhibition (HCT-116 [9]): inactive; inhibition [10]: 25%; inhibition [5]: inactive; inhibition (HEK293): inactive; Activity [6]: inactive; Activity [7]: Active; inhibition [8]: Active; inhibition (HCT-116 [14]): inactive; inhibition [11]: inactive
O=c1cc(-c2ccc(O)cc2)oc2cc(O)ccc12 | 18.3 | > 30 | > 1.6 | – | – | –
